# Results as given in ChEMBL document CHEMBL1145471, “Small molecule regulators of autophagy identified by an image-based high-throughput screen” (Proc Natl Acad Sci U S A, 2007).
# The source made the active and inactive calls. The calls are words filed in the database; no cut-off is given here.
# Legend:
# H4 [1] = assay: Induction of light chain 3-GFP level in human H4 cells at 4.8 uM after 24 hrs by high throughput fluorescence microscopy relative to control; format: functional
# Procedure, shortened: (§1)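 H4 cells stably expressing LC3-GFP, grown in DMEM with 10% FBS, penicillin/streptomycin and 2 mM L-glutamine at 37°C, 5% CO2. Cells were seeded in 96-well plates and exposed to library compounds at 3–12 μM for 24 h, then fixed in 4% paraformaldehyde and stained with 3 μg/ml DAPI. LC3-GFP spot number, size and intensity were measured by high-throughput fluorescence microscopy and expressed relative to DMSO. Triplicates, mean ± SD.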
# H4 [2] = assay: Increase in FYVE-RFP+ vesicle intensity per cell in human H4 cells after 4 hrs relative to control; format: functional; design: concentration or dose not given beside the values
# Procedure, shortened: (§2)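 H4 cells stably expressing FYVE-RFP (H4-FYVE), grown in DMEM with 10% FBS, penicillin/streptomycin and 2 mM L-glutamine at 37°C, 5% CO2, seeded in 96-well plates and exposed to compound. Fixed in 4% paraformaldehyde, nuclei stained with 3 μg/ml DAPI, FYVE-RFP+ vesicles quantified by high-throughput fluorescence microscopy against DMSO control. Triplicate wells, mean ± SD.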
# H4 [3] = assay: Increase in long-lived protein degradation in human H4 cells after 2 hrs relative to control; format: functional; design: concentration or dose not given beside the values
# H4 [4] = assay: Increase in long-lived protein degradation in human H4 cells after 1 hr relative to control; format: functional; design: concentration or dose not given beside the values
# [5] = target: Serine/threonine-protein kinase mTOR (Homo sapiens, UniProt P42345); assay: Effect on mTOR phosphorylation in human H4 cells at 4.8 uM after 4 hrs; format: cell-based
# Procedure, shortened: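 H4 cells exposed to compound for 4 h. Lysates analysed by Western blot with anti-phospho and anti-total mTOR antibodies, with actin as loading control. Rapamycin served as reference.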
# H4 [6] = assay: Increase in light chain 3-GFP+ autophagosome vesicle area per cell in human H4 cells at 4.8 uM after 24 hrs by high throughput fluorescence microscopy relative to control; format: functional
# Procedure, shortened: (§3)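 H4 cells stably expressing LC3-GFP, seeded in 96-well plates and exposed to compound for 24 h; screening concentrations were 3–12 μM, with rapamycin 0.22 μM and bafilomycin A1 0.40 μM. Cells fixed in 4% paraformaldehyde and stained with 3 μg/ml DAPI. Number, size and intensity of LC3-GFP spots measured by high-throughput fluorescence microscopy and expressed as percent of DMSO-treated wells. Rapamycin was the positive control. Triplicate wells, mean ± SD; experiments repeated three times.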
# H4 [7] = assay: Increase in long-lived protein degradation in human H4 cells after 24 hrs relative to control; format: functional; design: concentration or dose not given beside the values
# H4 [8] = assay: Increase in FYVE-RFP+ vesicle intensity per cell in human H4 cells after 2 hrs relative to control; format: functional; design: concentration or dose not given beside the values; procedure, shortened: as §2
# H4 [9] = assay: Increase in ratio of light chain 3 subunit 2 to light chain 3 subunit 1 in human H4 cells at 4.8 uM after 4 hrs by Western blot; format: functional, cell-based
# Procedure, shortened: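 H4 cells were treated with each compound for 4 h, then lysed. Lysates were immunoblotted with anti-LC3 antibody, with actin as loading control. LC3II and LC3I bands were compared as an LC3II/LC3I ratio.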
# H4 [10] = assay: Increase in long-lived protein degradation in human H4 cells after 4 hrs relative to control; format: functional; design: concentration or dose not given beside the values
# H4 [11] = assay: Increase in FYVE-RFP+ vesicle intensity per cell in human H4 cells after 8 hrs relative to control; format: functional; design: concentration or dose not given beside the values; procedure, shortened: as §2
# H4 [12] = assay: Increase in light chain 3-GFP+ autophagosome vesicle number per cell in human H4 cells at 4.8 uM after 24 hrs by high throughput fluorescence microscopy relative to control; format: functional
# Procedure, shortened: (§4)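 H4 cells stably expressing LC3-GFP were grown in DMEM with 10% FBS and 2 mM L-glutamine at 37°C, 5% CO2. They were exposed to each compound for 24 h, with DMSO as negative and rapamycin as positive control. Cells were then fixed in 4% paraformaldehyde and stained with 3 μg/ml DAPI. High-throughput fluorescence imaging scored LC3-GFP spot number, size and intensity, expressed relative to DMSO. Mean ± SD of triplicates; experiments repeated three times.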
# H4 [13] = assay: Increase in light chain 3-GFP+ autophagosome vesicle intensity per cell in human H4 cells at 4.8 uM after 24 hrs by high throughput fluorescence microscopy relative to control; format: functional; procedure, shortened: as §4
# H4 [14] = assay: Effect on FYVE-RFP+ vesicle intensity per cell in human H4 cells after 4 hrs relative to control; format: functional; design: concentration or dose not given beside the values; procedure, shortened: as §2
# H4 [15] = assay: Increase in light chain 3-GFP+ autophagosome vesicle number per cell in human H4 cells at 5.7 uM after 24 hrs by high throughput fluorescence microscopy relative to control; format: functional
# Procedure, shortened: (§5)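 H4 cells stably expressing LC3-GFP, kept in DMEM/10% FBS at 37°C, 5% CO2, were seeded in 96-well plates and exposed to compound for 24 h. Cells were then fixed in 4% paraformaldehyde and stained with 3 μg/ml DAPI. Automated fluorescence microscopy scored the number, size and intensity of LC3-GFP spots. Values are percent of DMSO wells, in triplicate, mean ± SD. Rapamycin served as positive control.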
# H4 [16] = assay: Effect on FYVE-RFP+ vesicle intensity per cell in human H4 cells after 2 hrs relative to control; format: functional; design: concentration or dose not given beside the values; procedure, shortened: as §2
# H4 [17] = assay: Induction of light chain 3-GFP level in human H4 cells at 5.7 uM after 24 hrs by high throughput fluorescence microscopy relative to control; format: functional; procedure, shortened: as §5
# H4 [18] = assay: Effect on FYVE-RFP+ vesicle intensity per cell in human H4 cells after 8 hrs relative to control; format: functional; design: concentration or dose not given beside the values; procedure, shortened: as §2
# H4 [19] = assay: Increase in light chain 3-GFP+ autophagosome vesicle area per cell in human H4 cells at 5.7 uM after 24 hrs by high throughput fluorescence microscopy relative to control; format: functional
# Procedure, shortened: (§6)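 H4 cells stably expressing LC3-GFP, seeded in 96-well plates and exposed to compound for 24 h; fixed in 4% paraformaldehyde, nuclei stained with 3 μg/ml DAPI. Automated fluorescence microscopy scored number, size and intensity of LC3-GFP spots; values expressed relative to DMSO-treated wells, rapamycin positive control. Triplicate wells, mean ± SD; experiments repeated three times.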
# H4 [20] = assay: Increase in light chain 3-GFP+ autophagosome vesicle intensity per cell in human H4 cells at 5.7 uM after 24 hrs by high throughput fluorescence microscopy relative to control; format: functional; procedure, shortened: as §6
# H4 [21] = assay: Increase in light chain 3-GFP+ autophagosome vesicle intensity per cell in human H4 cells at 6.6 uM after 24 hrs by high throughput fluorescence microscopy relative to control; format: functional; procedure, shortened: as §4
# H4 [22] = assay: Increase in light chain 3-GFP+ autophagosome vesicle area per cell in human H4 cells at 6.6 uM after 24 hrs by high throughput fluorescence microscopy relative to control; format: functional; procedure, shortened: as §3
# H4 [23] = assay: Induction of light chain 3-GFP level in human H4 cells at 6.6 uM after 24 hrs by high throughput fluorescence microscopy relative to control; format: functional; procedure, shortened: as §1
# H4 [24] = assay: Increase in light chain 3-GFP+ autophagosome vesicle number per cell in human H4 cells at 6.6 uM after 24 hrs by high throughput fluorescence microscopy relative to control; format: functional; procedure, shortened: as §4
# H4 [25] = assay: Increase in light chain 3-GFP+ autophagosome vesicle intensity per cell in human H4 cells at 4.4 uM after 24 hrs by high throughput fluorescence microscopy relative to control; format: functional; procedure, shortened: as §4
# H4 [26] = assay: Increase in light chain 3-GFP+ autophagosome vesicle area per cell in human H4 cells at 4.4 uM after 24 hrs by high throughput fluorescence microscopy relative to control; format: functional; procedure, shortened: as §3
# H4 [27] = assay: Induction of autophagy in human H4 cells; format: functional, cell-based
# H4 [28] = assay: Increase in light chain 3-GFP+ autophagosome vesicle number per cell in human H4 cells at 4.4 uM after 24 hrs by high throughput fluorescence microscopy relative to control; format: functional; procedure, shortened: as §4
# H4 [29] = assay: Induction of light chain 3-GFP level in human H4 cells at 4.4 uM after 24 hrs by high throughput fluorescence microscopy relative to control; format: functional; procedure, shortened: as §1
SMILES,Activity (H4 [3]) [%],Activity (H4 [4]) [%],Activity (H4 [7]) [%],Activity (H4 [10]) [%],Activity (H4 [14]) [%],Activity (H4 [16]) [%],Activity (H4 [18]) [%],further results
COC(=O)C1=C(C)NC(C)=C(C(=O)OCCN(C)Cc2ccccc2)C1c1cccc([N+](=O)[O-])c1 (configuration not stated) [NICARDIPINE],126.59,84.62,121.03,122.6,,,,Activity (H4 [1]): 131.58%; Activity (H4 [2]): 112.51%; Activity [5]: inactive; Activity (H4 [6]): 197.46%; Activity (H4 [8]): 132.05%; Activity (H4 [9]): Active; Activity (H4 [11]): 104.77%; Activity (H4 [12]): 169.02%; Activity (H4 [13]): 229.64%
CC(C)(O)[C@H]1O[C@H]2CC[C@@]3(C)[C@@](O)(CC[C@H]4Cc5c([nH]c6ccccc56)[C@@]43C)C2=CC1=O [PAXILLINE],112.34,100.56,102.35,106.27,52.37,100.56,56.82,Activity (H4 [15]): 162.66%; Activity (H4 [17]): 119.79%; Activity (H4 [19]): 185.52%; Activity (H4 [20]): 205.83%
CCCNCC(O)COc1ccccc1C(=O)CCc1ccccc1 (configuration not stated) [PROPAFENONE],113.22,114.56,102.73,99.78,78.75,114.69,62.87,Activity (H4 [21]): 385.97%; Activity (H4 [22]): 271.21%; Activity (H4 [23]): 99.88%; Activity (H4 [24]): 210.4%
CC/C(=C(\c1ccccc1)c1ccc(OCCN(C)C)cc1)c1ccccc1 [TAMOXIFEN],101.24,70.67,114.97,105.85,71.55,77.66,85.37,Activity (H4 [25]): 585.87%; Activity (H4 [26]): 376.53%; Activity (H4 [27]): inactive; Activity (H4 [28]): 291.52%; Activity (H4 [29]): 91.2%
